Reference: ChEMBL document CHEMBL1125380, “Synthesis, cardiac electrophysiology, and beta-blocking activity of novel arylpiperazines with potential as class II/III antiarrhythmic agents” (J Med Chem, 1992)
Activity calls are given as the source filed them. No cut-off for these calls is given here.

What was measured:
[1] = organism: Canis familiaris; test: Compound was evaluated for Total peripheral resistance in dog; assay type: functional, Canis lupus familiaris
Method in brief: (§1)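 Pentobarbital-anesthetized mongrel dogs (n = 4) received a 10 mg/kg iv dose over 5 min. Haemodynamic parameters were recorded 15 min after dosing, as change from pre-dose.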

[2] = organism: Canis familiaris; test: Peak range of change in left ventricular pressure in dog; assay type: functional, Canis lupus familiaris, Heart left ventricle; method in brief: as §1
[3] = organism: Canis familiaris; test: Number of active animals / number of tested animals in programmed electrical stimulation model (PES); assay type: functional, Canis lupus familiaris
Method in brief: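 Conscious dogs studied by programmed electrical stimulation 3-8 days after occlusion/reperfusion infarction. Two control SVT/VF inductions were made first, with VF ended by DC countershock and SVT by burst pacing. Reinduction was tried after iv compound; an animal counted as protected if SVT/VF could not be induced.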

[4] = system: Canis familiaris; test: number of effected animals / number of tested animals at 3 mg/kg in a halothane / epinephrine model; assay type: functional, Canis lupus familiaris
Method in brief: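 Halothane-anesthetized dogs received compound as a 10-min iv infusion at 3 mg/kg. Thirty minutes later, epinephrine was infused at 1.5 µg/kg per min for 15 min. Protection meant no SVT/VF during the whole epinephrine infusion; reported as protected/tested.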

[5] = biological target: Beta-2 adrenergic receptor (Canis lupus familiaris, UniProt P54833); assay type: cell membranes
[6] = organism: Canis familiaris; test: Compound was evaluated for Cardiac output in dog; assay type: functional, Canis lupus familiaris; method in brief: as §1
[7] = organism: Canis familiaris; test: Compound was evaluated for Mean arterial pressure in dog; assay type: functional, Canis lupus familiaris, Artery; method in brief: as §1
[8] = organism: Canis familiaris; test: Compound was evaluated for change in Heart rate in dog; assay type: functional, Canis lupus familiaris; method in brief: as §1
[9] = organism: Canis familiaris; test: Concentration necessary to prolong APD at 95% repolarization by 20% from control.; assay type: functional, Canis lupus familiaris
Method in brief: (§2)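 Concentration giving a 20% prolongation of action potential duration at 95% repolarization versus control, with Vmax monitored as a class I index. Values are the log mean of n experiments with range; concentrations went up to 30 µM.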

[10] = organism: Canis familiaris; test: Concentration necessary to prolong APD at 95% repolarization by 20% from control; Not Reached at 30 uM; assay type: functional; details: Canis lupus familiaris; method in brief: as §2

Sequence of Beta-2 adrenergic receptor (P54833 whole entry): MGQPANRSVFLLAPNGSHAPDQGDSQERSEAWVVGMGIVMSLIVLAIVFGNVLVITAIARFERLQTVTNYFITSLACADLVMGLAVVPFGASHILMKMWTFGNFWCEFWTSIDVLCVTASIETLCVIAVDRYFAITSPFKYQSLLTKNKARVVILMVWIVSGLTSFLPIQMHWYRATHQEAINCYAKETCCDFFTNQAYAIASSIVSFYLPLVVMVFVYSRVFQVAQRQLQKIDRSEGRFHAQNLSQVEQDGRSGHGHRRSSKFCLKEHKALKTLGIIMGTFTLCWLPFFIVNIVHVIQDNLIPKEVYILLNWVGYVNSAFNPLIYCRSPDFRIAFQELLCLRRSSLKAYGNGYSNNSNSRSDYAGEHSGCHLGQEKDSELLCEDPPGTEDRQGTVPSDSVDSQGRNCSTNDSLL

Row | Structure (SMILES) | IC50 [5] [µM] | C20 APD95 [9] [µM] | also measured
1 | CS(=O)(=O)Nc1ccc(C(=O)NCC2CN(c3ccccc3)CCN2)cc1 (configuration not stated) | 3.4 | 0.8 | TPR [1]: 22; LV [2]: 3; No. active [3]: 6; No. effective [4]: 5; Cardiac output [6]: -14; MAP [7]: 5; HR [8]: 38
2 | CS(=O)(=O)Nc1ccc(NCC2CNCCN2c2ccccc2)cc1 (configuration not stated) | 42 | 9.2 | –
3 | CC(C)NCC(O)c1ccc(NS(C)(=O)=O)cc1 (configuration not stated) [SOTALOL] | – | 18 | TPR [1]: 41; LV [2]: -33; No. active [3]: 7; No. effective [4]: 6; Cardiac output [6]: -44; MAP [7]: -26; HR [8]: -39
4 | O=C(NCC1CN(c2ccccc2)CCN1)c1ccccc1 (configuration not stated) | 6.2 | – | C20 APD95 [10]: inactive
5 | CS(=O)(=O)Nc1ccc(CNCC2CN(c3ccccc3)CCN2)cc1 (configuration not stated) | 4.6 | 0.4 | –
6 | Clc1ccccc1N1CCNCC1 | 16 | – | –
7 | COc1cccc(N2CCNCC2)c1 | 29 | – | –
8 | c1ccc(N2CCNCC2)cc1 [PHENYLPIPERAZINE] | > 100 | – | –
9 | COc1ccc(N2CCNCC2)cc1 | > 100 | – | –
10 | CS(=O)(=O)Nc1ccc(OCC2CN(c3ccccc3)CCN2)cc1 (configuration not stated) | 4.5 | 1 | –
11 | Cc1ccc(N2CCNCC2)cc1 | > 100 | – | –
12 | CC(=O)c1ccc(N2CCNCC2)cc1 | > 100 | – | –
13 | Clc1ccc(N2CCNCC2)cc1 | 70 | – | –
14 | COc1ccccc1N1CCNCC1 | 34 | – | –
15 | COc1cccc(N2CCNC(CNC(=O)c3ccc(NS(C)(=O)=O)cc3)C2)c1 (configuration not stated) | 3.5 | 2.5 | –
16 | CS(=O)(=O)Nc1ccc(NCC2CN(c3ccccc3)CCN2)cc1 (configuration not stated) | 1 | 2 | –
17 | Cc1ccccc1N1CCNCC1 | 29 | – | –
18 | CS(=O)(=O)Nc1ccc(NC(=O)C2CN(c3ccccc3)CCN2)cc1 (configuration not stated) | > 100 | 21 | –
19 | CS(=O)(=O)Nc1ccc(C(=O)NCC2CN(c3cccc(Cl)c3)CCN2)cc1 (configuration not stated) | 3.8 | 0.8 | –
20 | CN(c1ccc(C(=O)NCC2CN(c3ccccc3)CCN2)cc1)S(C)(=O)=O (configuration not stated) | 4.3 | – | C20 APD95 [10]: inactive
21 | O=C(NCC1CN(c2ccccc2)CCN1)c1ccc(-n2ccnc2)cc1 (configuration not stated) | 4.3 | 0.9 | –
22 | Clc1cccc(N2CCNCC2)c1 [CHLOROPHENYLPIPERAZINE] | 18 | – | –
23 | COc1ccccc1N1CCNC(CNC(=O)c2ccc(NS(C)(=O)=O)cc2)C1 (configuration not stated) | 0.63 | 18 | –
24 | CS(=O)(=O)Nc1ccc(C(=O)NCC2CNCCN2c2ccccc2)cc1 (configuration not stated) | 31 | 3.2 | –
25 | Cc1cccc(N2CCNCC2)c1 | 40 | – | –
